≈ marks a conversion by molar mass, not a printed value. Calls of active or inactive are those of the source.
Experiments:
Enterococcus faecalis [1] = test: Antibacterial activity against vancomycin and teicoplanin-resistant Enterococcus faecalis 15376 harboring vanA gene after 18 hrs by broth microdilution method; assay type: functional; details: Enterococcus faecalis, 15376, 18 h
Influenza B virus [2] = test: Antiviral activity against Influenza B virus (B/Hong Kong/5/72) assessed as inhibition of virus-induced cytopathic effect at highest concentration by cell-based assay; assay type: functional; details: B/Hong Kong/05/1972
How it was run: (§1)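 Virus-induced cytopathic effect is scored visually in infected cell cultures. EC50 is defined as the compound concentration producing 50% inhibition of the CPE. A compound is recorded as not active when there is no inhibition at the highest concentration tested or at a subtoxic concentration.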

H3N2 subtype [3] = test: Antiviral activity against Influenza A virus (A/Hong Kong/7/87(H3N2)) assessed as cell viability at subtoxic concentration by cell-based MTS assay; assay type: functional, organism-based; details: A/Hong Kong/7/1987(H3N2)
[4] = test system: Staphylococcus epidermidis; test: Antibacterial activity against Staphylococcus epidermidis after 18 hrs by broth microdilution method; assay type: functional
Influenza B virus [5] = test: Antiviral activity against Influenza B virus (B/Hong Kong/5/72) assessed as cell viability at subtoxic concentration by cell-based MTS assay; assay type: functional; details: B/Hong Kong/05/1972
Staphylococcus aureus [6] = test: Antibacterial activity against methicillin-sensitive Staphylococcus aureus ATCC 29213 after 18 hrs by broth microdilution method; assay type: functional; details: ATCC 29213, 18 h
Staphylococcus aureus [7] = test: Antibacterial activity against methicillin-sensitive Staphylococcus aureus ATCC 33591 after 18 hrs by broth microdilution method; assay type: functional; details: ATCC 33591, 18 h
Enterococcus faecalis [8] = test: Antibacterial activity against vancomycin-resistant and teicoplanin-sensitive Enterococcus faecalis ATCC 51299 harboring vanB gene after 18 hrs by broth microdilution method; assay type: functional; details: ATCC 51299, 18 h
Influenza A virus [9] = test: Antiviral activity against Influenza A virus (A/Puerto Rico/8/34(H1N1)) assessed as inhibition of virus-induced cytopathic effect at highest concentration by cell-based assay; assay type: functional, organism-based; details: A/Puerto Rico/8/1934(H1N1); how it was run: as §1
Influenza A virus [10] = test: Antiviral activity against Influenza A virus (A/Puerto Rico/8/34(H1N1)) assessed as cell viability at subtoxic concentration by cell-based MTS assay; assay type: functional, organism-based; details: A/Puerto Rico/8/1934(H1N1)
[11] = test system: Staphylococcus epidermidis; test: Antibacterial activity against biofilm of Staphylococcus epidermidis ATCC 35984 after 18 hrs by broth microdilution method; assay type: functional; details: RP62A
Bacillus subtilis [12] = test: Antibacterial activity against Bacillus subtilis ATCC 6633 after 18 hrs by broth microdilution method; assay type: functional; details: ATCC 6633, 18 h
H3N2 subtype [13] = test: Antiviral activity against Influenza A virus (A/Hong Kong/7/87(H3N2)) assessed as inhibition of virus-induced cytopathic effect at highest concentration by cell-based assay; assay type: functional, organism-based; details: A/Hong Kong/7/1987(H3N2); how it was run: as §1
Enterococcus faecalis [14] = test: Antibacterial activity against vancomycin and teicoplanin-sensitive Enterococcus faecalis ATCC 29212 after 18 hrs by broth microdilution method; assay type: functional; details: ATCC 29212, 18 h
Staphylococcus aureus [15] = test: Bactericidal activity against methicillin-sensitive Staphylococcus aureus ATCC 33591 after overnight incubation; assay type: functional
Staphylococcus aureus [16] = test: Bactericidal activity against methicillin-sensitive Staphylococcus aureus ATCC 29213 after overnight incubation; assay type: functional
Bacillus subtilis [17] = test: Bactericidal activity against Bacillus subtilis ATCC 6633 after overnight incubation; assay type: functional
[18] = test system: Staphylococcus epidermidis; test: Bactericidal activity against biofilm of Staphylococcus epidermidis ATCC 35984 after overnight incubation; assay type: functional; details: RP62A
Enterococcus faecalis [19] = test: Bactericidal activity against vancomycin and teicoplanin-sensitive Enterococcus faecalis ATCC 29212 after overnight incubation; assay type: functional
Enterococcus faecalis [20] = test: Bactericidal activity against vancomycin-resistant and teicoplanin-sensitive Enterococcus faecalis ATCC 51299 harboring vanB gene after overnight incubation; assay type: functional
[21] = test system: Staphylococcus epidermidis; test: Bactericidal activity against Staphylococcus epidermidis after overnight incubation; assay type: functional
Enterococcus faecalis [22] = test: Bactericidal activity against vancomycin and teicoplanin-resistant Enterococcus faecalis 15376 harboring vanA gene after overnight incubation; assay type: functional

Structure (SMILES)	MIC (Enterococcus faecalis [1])	inhibition (Influenza B virus [2])	inhibition (H3N2 subtype [3])	MIC [4]	inhibition (Influenza B virus [5])	MIC (Staphylococcus aureus [6])	MIC (Staphylococcus aureus [7])	MIC (Enterococcus faecalis [8])	inhibition (Influenza A virus [9])	inhibition (Influenza A virus [10])	MIC [11]	MIC (Bacillus subtilis [12])	MIC (Enterococcus faecalis [14])	MBC (Staphylococcus aureus [15])	MBC (Staphylococcus aureus [16])	MBC (Bacillus subtilis [17])	MBC [18]	MBC (Enterococcus faecalis [19])	MBC (Enterococcus faecalis [20])	MBC [21]	also measured
COC(=O)[C@@H]1NC(=O)[C@H]2NC(=O)[C@H](NC(=O)[C@@H]3NC(=O)[C@H]4NC(=O)[C@H](NC(=O)[C@H](n5cc(COc6ccc(-c7ccccc7)cc6)nn5)c5ccc(O)c(c5)Oc5cc4cc(O)c5C)[C@H](O)c4ccc(cc4)Oc4cc3cc(c4O)Oc3ccc(cc3)[C@H]2O)c2ccc(O)c(c2)-c2c(O)cc(O)cc21	> 256 µg/mL	inactive	inactive	> 256 µg/mL	inactive	> 256 µg/mL	> 256 µg/mL	> 256 µg/mL	inactive	inactive	> 256 µg/mL	> 256 µg/mL	> 256 µg/mL								inhibition (H3N2 subtype [13]): inactive
COC(=O)[C@H]1NC(=O)[C@H]2NC(=O)[C@H](NC(=O)[C@@H]3NC(=O)[C@H]4NC(=O)[C@H](NC(=O)[C@H](N=[N+]=[N-])c5ccc(O)c(c5)Oc5cc4cc(O)c5C)[C@H](O)c4ccc(cc4)Oc4cc3cc(c4O)Oc3ccc(cc3)[C@H]2O)c2ccc(O)c(c2)-c2c(O)cc(O)cc21	> 256 µg/mL			16 µg/mL (≈ 13.3 µM)		2 µg/mL (≈ 1.67 µM)	2 µg/mL (≈ 1.67 µM)	128 µg/mL (≈ 107 µM)			16 µg/mL (≈ 13.3 µM)	4 µg/mL (≈ 3.33 µM)	16 µg/mL (≈ 13.3 µM)	1 µg/mL (≈ 0.833 µM)	2 µg/mL (≈ 1.67 µM)	1 µg/mL (≈ 0.833 µM)	8 µg/mL (≈ 6.67 µM)	8 µg/mL (≈ 6.67 µM)	64 µg/mL (≈ 53.3 µM)	16 µg/mL (≈ 13.3 µM)	
CN[C@H](CC(C)C)C(=O)N[C@H]1C(=O)N[C@@H](CC(N)=O)C(=O)N[C@H]2C(=O)N[C@H]3C(=O)N[C@H](C(=O)N[C@H](C(=O)O)c4cc(O)cc(O)c4-c4cc3ccc4O)[C@H](O)c3ccc(c(Cl)c3)Oc3cc2cc(c3O[C@@H]2O[C@H](CO)[C@@H](O)[C@H](O)[C@H]2O[C@H]2C[C@](C)(N)[C@H](O)[C@H](C)O2)Oc2ccc(cc2Cl)[C@H]1O [VANCOMYCIN]	> 256 µg/mL							16 µg/mL (≈ 11 µM)				1 µg/mL (≈ 0.69 µM)		4 µg/mL (≈ 2.76 µM)	4 µg/mL (≈ 2.76 µM)	4 µg/mL (≈ 2.76 µM)	4 µg/mL (≈ 2.76 µM)	16 µg/mL (≈ 11 µM)	16 µg/mL (≈ 11 µM)	4 µg/mL (≈ 2.76 µM)	
COC(=O)[C@@H]1NC(=O)[C@H]2NC(=O)[C@H](NC(=O)[C@@H]3NC(=O)[C@H]4NC(=O)[C@@H](Cc5ccc(c(Cl)c5)Oc5cc3cc(c5O)Oc3ccc(cc3Cl)[C@H]2O[C@@H]2O[C@H](CO)[C@@H](O)[C@H](O)[C@H]2NC(C)=O)NC(=O)[C@H](N=[N+]=[N-])c2ccc(O)c(c2)Oc2cc(O)cc4c2)c2ccc(O)c(c2)-c2c(O)cc(O)cc21	16 µg/mL (≈ 11.1 µM)	inactive	inactive	4 µg/mL (≈ 2.77 µM)	inactive	4 µg/mL (≈ 2.77 µM)	4 µg/mL (≈ 2.77 µM)	16 µg/mL (≈ 11.1 µM)	inactive	inactive	8 µg/mL (≈ 5.55 µM)	8 µg/mL (≈ 5.55 µM)	16 µg/mL (≈ 11.1 µM)	8 µg/mL (≈ 5.55 µM)	8 µg/mL (≈ 5.55 µM)	8 µg/mL (≈ 5.55 µM)	8 µg/mL (≈ 5.55 µM)	256 µg/mL (≈ 178 µM)	256 µg/mL (≈ 178 µM)	4 µg/mL (≈ 2.77 µM)	MBC (Enterococcus faecalis [22]): 256 µg/mL (≈ 178 µM); inhibition (H3N2 subtype [13]): inactive
